Active and inactive are the calls of the source. The calls are words filed in the database; no cut-off is given here.

For data set [1], the system named is HL-60. Description: Cytotoxicity against human HL60 cells incubated for 3 days by CellTiter-Glo luminescent assay. The class given is functional, cell-based. The note with it: HL-60, 72 h. The essentials:
(§1)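 CellTiter-Glo viability read-out on leukemia cell lines. IC50 reported as the average of triplicates.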

For the next data set, the system named is KG-1. Description: Cytotoxicity against human KG1 cells incubated for 3 days by CellTiter-Glo luminescent assay. The format is functional, cell-based. The note with it: KG-1, 72 h. The method in brief:
as §1

For a further data set, the system named is Jurkat. As to the kind of experiment: Cytotoxicity against human Jurkat cells incubated for 3 days by CellTiter-Glo luminescent assay. The class given is functional, cell-based. As to conditions: 72 h. The essentials: as §1
A further data set concerns NALM-6. As to the kind of experiment: Cytotoxicity against human NALM6 cells incubated for 3 days by CellTiter-Glo luminescent assay. The format is functional, cell-based. The note with it: NALM-6, 72 h. The essentials:
as §1

The subject of another data set is Bone marrow cell. As to the kind of experiment: Cytotoxicity against human bone marrow cells incubated for 3 days by CellTiter-Glo luminescent assay. The class given is cell-based. As to conditions: 72 h.
Data set [2] is described as follows: Metabolic stability in human liver microsomes assessed as half life in presence of NADPH by LC-MS/MS analysis. The format is ADME, Microsome.
Data set [3] in a line: Metabolic stability in mouse liver microsomes assessed as half life in presence of NADPH by LC-MS/MS analysis. The class given is ADME, Microsome.
The nature of data set [4]: Elimination half life in NSG mouse at 2 mg/kg, iv measured after 7 to 150 mins by LC/MS/MS analysis. The format is ADME, organism-based. As to conditions: in vivo, read-out: beta t1/2 (converted). The essentials: (§2)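 Single IV dose of 2 mg/kg to NSG mice (NOD.Cg-Prkdc scid Il2rg tm1Wjl/SzJ), vehicle DMSO/Kolliphor EL/water (3/5/82). Compound levels measured in plasma at various times after injection. PK parameters derived from the plasma time-concentration profiles.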

Data set [5] in a line: AUC (0 to t) in NSG mouse at 2 mg/kg, iv measured after 7 to 150 mins by LC/MS/MS analysis. The format is ADME, organism-based. As to conditions: in vivo. The essentials: as §2
Data set [6] can be described thus: AUC (0 to infinity) in NSG mouse at 2 mg/kg, iv measured after 7 to 150 mins by LC/MS/MS analysis. The format is ADME, organism-based. Set-up: dose 2 mg/kg, time infinity, route intravenous. As to conditions: in vivo. The method in brief: as §2
Data set [7] in a line: MRT (0 to infinity) in NSG mouse at 2 mg/kg, iv measured after 7 to 150 mins by LC/MS/MS analysis. The class given is ADME, organism-based. The note with it: in vivo. The essentials:
as §2

Data set [8] in a line: Apparent volume of distribution in NSG mouse at 2 mg/kg, iv measured after 7 to 150 mins by LC/MS/MS analysis. The format is ADME, organism-based. As to conditions: in vivo. The method in brief:
as §2

A short description of data set [9]: Clearance in NSG mouse at 2 mg/kg, iv measured after 7 to 150 mins by LC/MS/MS analysis. The note with it: in vivo. The format is ADME, organism-based. The method in brief: as §2
A short description of data set [10]: Volume of distribution at steady state in NSG mouse at 2 mg/kg, iv measured after 7 to 150 mins by LC/MS/MS analysis. The note with it: in vivo. The format is ADME, organism-based. The method in brief:
as §2

Data set [11] deals with HL-60. As to the kind of experiment: Induction of apoptosis in human HL60 cells assessed as early apoptotic cells at 1 uM incubated for 1 day by AnnexinV/DAPI double staining based flow cytometric analysis (reference value: 3.2 +/- 0.1%). The format is functional.
Data set [12] deals with HL-60. As to the kind of experiment: Induction of apoptosis in human HL60 cells assessed as late apoptotic cells at 1 uM incubated for 1 day by AnnexinV/DAPI double staining based flow cytometric analysis (reference value: 1.2 +/- 0.03%). The format is functional.
Data set [13] has as its system HL-60. As to the kind of experiment: Induction of apoptosis in human HL60 cells assessed as PARP cleavage level at 1 uM incubated for 1 day by DAPI staining based flow cytometric analysis (reference value: 1.2 +/- 0.1%). The class given is functional.
Data set [14] has as its system HL-60. Description: Induction of cell cycle arrest in human HL60 cells assessed as S phase at 1 uM incubated for 1 day by DAPI staining based flow cytometric analysis (reference value: 27.5 +/- 0.57%). The class given is functional.
In data set [15] the test system is HL-60. Description: Induction of cell cycle arrest in human HL60 cells assessed as cyclin B expression in G2 phase by measuring as fluorescence intensity level at 1 uM incubated for 1 day by flow cytometric analysis (reference value: 1196.33 +/- 40.48). The class given is functional.
The species named for data set [16] is Homo sapiens. Description: Inhibition of CREB in human HL60 cells assessed as downregulation of RFC3 gene expression at 1 uM incubated for 1 day by RT-qPCR analysis. The format is cell-based. The method in brief:
(§3)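 HL60 cells given 1 μM compound for 1 d. RFC3 and POLD2 mRNA measured by RT-qPCR and normalized to 7SL lncRNA. Results given as mean of three independent experiments ± SEM.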

For data set [17], the species on record is Homo sapiens. Description: Inhibition of CREB in human HL60 cells assessed as downregulation of POLD2 gene expression at 1 uM incubated for 1 day by RT-qPCR analysis. The format is cell-based. The method in brief: as §3
Data set [18] in a line: Plasma concentration in NSG mouse at 2 mg/kg, iv measured after 7 to 150 mins by LC/MS/MS analysis. As to conditions: in vivo. The format is ADME, organism-based. The essentials:
as §2

Data set [19] deals with HL-60. As to the kind of experiment: Induction of cell cycle arrest in human HL60 cells assessed as accumulation at G1 phase at 1 uM incubated for 1 day by DAPI staining based flow cytometric analysis (reference value: 48.37 +/- 0.15%). The class given is functional.
Data set [20] concerns HL-60. Description: Induction of cell cycle arrest in human HL60 cells assessed as G2 phase at 1 uM incubated for 1 day by DAPI staining based flow cytometric analysis (reference value: 21.4 +/- 0.42%). The class given is functional.
Data set [21] deals with HL-60. As to the kind of experiment: Induction of cell cycle arrest in human HL60 cells assessed as M phase at 1 uM incubated for 1 day by DAPI staining based flow cytometric analysis (reference value: 2.64 +/- 0.06%). The format is functional.
Data set [22] is filed under the species Homo sapiens. As to the kind of experiment: Inhibition of CBP KIX domain (unknown origin) binding to BODIPY-labeled phosphorylated CREB KID domain (unknown origin) interaction pre-incubated for 30 mins by fluorescence polarization assay. The method in brief: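 Fluorescence polarization with BODIPY-labeled phosphorylated CREB KID domain and the CBP KIX domain. Polarization reports the degree of KIX-KID binding.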

Data set [23] can be described thus: Inhibition of KIX-RLucC fused CBP (unknown origin) binding to KID-RLucN fused CREB (unknown origin) transfected in human HEK293 cells preincubated with compound 30 mins before forskolin addition and measured after 90 mins in presence of coelenterazine by split Renilla luciferase complementation assay.

As to `N#Cc1ccc(NC(=O)c2ccc3cccnc3c2O)cc1`, the IC50 in the data set on HL-60 [1] is 370 nM; in the data set with KG-1 it was 2320 nM; in the data set with Jurkat it was 180 nM; with NALM-6 it was 130 nM; in the data set on Bone marrow cell, 3.07 µM. For the same molecule, the half-life was 124 min in [2], 157 min in data set [3] and 83.4 min in [4]. This molecule also returned an AUC(0-t) in data set [5] of 4070 ng·h/mL. Besides, in [6], the AUC(0-inf) is 4090 ng·h/mL. Moreover, the MRT inf in data set [7] was 27.5 min. Further, the Vz in data set [8] was 0.00098 mg/ng/mL. Besides, the CL in [9] came to 0.00049 mg/ng/mL/h. In [10], this molecule displayed a Vdss of 0.00022 mg/ng/mL. For the same molecule, the Activity in the data set on HL-60 [11] was 6.3%; with HL-60 [12], 3%; in the data set on HL-60 [13] it was 17.3%; in the data set on HL-60 [14], 33.7%. For the same molecule, the FI with HL-60 [15] is recorded as 875.33. Besides, the inhibition result in the data set listed under Homo sapiens [16] and in the data set listed under Homo sapiens [17] was “inactive” in each case.

On to `O=C(Nc1cc(C(F)(F)F)cc(C(F)(F)F)c1)c1cc(Br)c(-c2ccccc2)cc1O`, for which the IC50 is 430 nM in the data set with HL-60 [1]; 300 nM with KG-1; 680 nM with Jurkat; 840 nM with NALM-6; > 10 µM with Bone marrow cell; 1550 nM in [23]. Moreover, the values for the half-life in [2], in [3] and in [4] were 159 min, 159 min and 123 min, respectively. For the same molecule, the AUC(0-t) in data set [5] was 2250 ng·h/mL. The molecule further registered a total exposure AUC(0-inf) in data set [6] of 2330 ng·h/mL. This molecule returned an MRT inf in data set [7] of 61 min. For the same molecule, in data set [8], the Vz was determined as 0.003 mg/ng/mL. The CL in data set [9] stood at 0.00086 mg/ng/mL/h. Also, the Vdss in [10] turned out to be 0.00087 mg/ng/mL. Also, in data set [18], the Cp amounted to 19 ng/mL. In addition, the Activity in the data set with HL-60 [11] is listed as 8.8%; in the data set with HL-60 [12], 30.9%; in the data set with HL-60 [13], 58.1%; in the data set with HL-60 [19], 69.77%; in the data set with HL-60 [14], 14.27%; in the data set on HL-60 [20], 14.37%. Further, the Activity with HL-60 [21] is on record as 1.23%. Besides, the inhibition result in the data set filed under Homo sapiens [16], in the data set listed under Homo sapiens [17] and in the data set listed under Homo sapiens [22] was “Active” each time.

Source of the values: ChEMBL document CHEMBL4385626, “SAR optimization studies on modified salicylamides as a potential treatment for acute myeloid leukemia through inhibition of the CREB pathway” (Bioorg Med Chem Lett, 2019).
